ChEMBL document CHEMBL1128525, “The role of water molecules in the structure-based design of (5-hydroxynorvaline)-2-cyclosporin: synthesis, biological activity, and crystallographic analysis with cyclophilin A” (J Med Chem, 1995)

What was measured:
[1] = target: T1, Peptidyl-prolyl cis-trans isomerase A (Homo sapiens, UniProt P62937); assay: In vitro binding affinity against cyclophilin A by ELISA
[2] = target: T1, Peptidyl-prolyl cis-trans isomerase A; assay: In vitro binding affinity against cyclophilin A by rotamase assay
[3] = species on record: Mus musculus; assay: The compound was evaluated in vitro for the immunosuppressive activity in mouse mixed lymphocyte reaction (MLR_M); assay type: functional
Procedure, shortened: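 Cellular immunosuppression read in the mouse mixed lymphocyte reaction or the interleukin-2 reporter gene assay. The IC50 in nM is the mean of three independent experiments.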

T1 sequence (P62937 whole entry): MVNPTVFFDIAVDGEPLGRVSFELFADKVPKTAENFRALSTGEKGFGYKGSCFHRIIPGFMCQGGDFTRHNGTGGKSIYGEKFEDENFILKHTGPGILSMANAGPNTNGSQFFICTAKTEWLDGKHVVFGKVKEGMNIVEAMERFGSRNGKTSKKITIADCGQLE

IC50 [1] [µM] | IC50 [2] [µM] | IC50 [3] [µM] | Structure (SMILES)
0.45 | 0.256 | 0.14 | C/C=C/C[C@@H](C)[C@@H](O)[C@@H]1C(=O)N[C@H](CCCO)C(=O)N(C)CC(=O)N(C)[C@H](CC(C)C)C(=O)N[C@H](C(C)C)C(=O)N(C)[C@H](CC(C)C)C(=O)N[C@H](C)C(=O)N[C@@H](C)C(=O)N(C)[C@H](CC(C)C)C(=O)N(C)[C@H](CC(C)C)C(=O)N(C)[C@H](C(C)C)C(=O)N1C
0.093 | 0.048 | 0.056 | C/C=C/C[C@@H](C)[C@@H](O)[C@@H]1C(=O)N[C@H](CCC)C(=O)N(C)[C@@H](CO)C(=O)N(C)[C@H](CC(C)C)C(=O)N[C@H](C(C)C)C(=O)N(C)[C@H](CC(C)C)C(=O)N[C@H](C)C(=O)N[C@@H](C)C(=O)N(C)[C@H](CC(C)C)C(=O)N(C)[C@H](CC(C)C)C(=O)N(C)[C@H](C(C)C)C(=O)N1C

Structure (SMILES) | IC50 [1] [µM] | IC50 [2] [µM] | IC50 [3] [µM]
C/C=C/C[C@@H](C)[C@@H](O)[C@H]1C(=O)N[C@@H](CCC)C(=O)N(C)CC(=O)N(C)[C@@H](CC(C)C)C(=O)N[C@@H](C(C)C)C(=O)N(C)[C@@H](CC(C)C)C(=O)N[C@@H](C)C(=O)N[C@H](C)C(=O)N(C)[C@@H](CC(C)C)C(=O)N(C)[C@@H](CC(C)C)C(=O)N(C)[C@@H](C(C)C)C(=O)N1C [GECLOSPORIN] | 0.31 | 0.13 | 0.046
